# Results pooled from the literature.
# Protocols differ between the studies behind these lines.
# Cell line: U-251
# Effect on: cell growth or viability
SMILES,test,setting,measurement,result
COc1nc(OCc2cccc(-c3ccccc3)c2C)ccc1CNCCNC(C)=O,MTT,,IC50,4300 nM
COc1cccc(Oc2ccccc2NC(=O)CNC(=O)c2cccc3ccccc23)c1,SRB,48 h,GI50,240 nM
COc1cc(-c2ccc(-c3ccc(C(=N)N)nc3)s2)cc(OC)c1OC,SRB,,GI50,1740 nM
O=C1Nc2ccccc2C1=NNc1nnc2n1N=C(c1ccccc1)CS2,SRB,10 µM,inhibition,50%
CC(=O)O[C@H]1C(=O)[C@@]2(C)[C@H]([C@H](OC(=O)c3ccccc3)[C@]3(O)C[C@H](OC(=O)[C@H](O)[C@@H](NC(=O)c4ccccc4)c4ccccc4)C(C)=C1C3(C)C)[C@]1(OC(C)=O)CO[C@@H]1C[C@@H]2O,,,IC50,0.5 µg/mL
COc1ccc(C(=O)/C=C/c2cccc(Br)c2)cc1S(N)(=O)=O,SRB,10 µM,inhibition,198%
COc1ccc(-c2ccc(-c3ccc(C(=N)N)nc3)s2)cc1,SRB,,GI50,1810 nM
Cc1cc(NC(=O)c2cccc3cc(-c4cccc5[nH]nc(N)c45)ccc23)ccc1F,CCK-8,72 h,IC50,> 20000 nM
COc1ccc(C(=O)/C=C/c2cccnc2)cc1S(N)(=O)=O,SRB,10 µM,inhibition,89%
